Records with an inconclusive call do not appear. The source made the active and inactive calls.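 Rule for the calls, unless noted: active = inhibition over a set limit, the all-compound mean plus 3 SD, in both replicate runs; inconclusive = over that limit in just one replicate run; inactive = at or under that limit in both runs.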
Experiments:
[1] = S. cerevisiae growth inhibition in permissive medium (OD615), pilot counter-assay for S. cerevisiae lifespan shortening project, permissive growth control (AID 705;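 active = growth inhibition above 25% in both replicates, a cutoff set 3 SD above the mean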); settings: OD615, 24 h, at 10 µM, stronger effect = higher value
Summary of the method: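 System: engineered DeaD yeast; Medium: permissive raffinose/galactose medium; Compound dosing: 10 µM single dose, 0.25% DMSO; Incubation: 4 h cell pre-growth, 24 h exposure at 30 °C; Technique: OD at 615 nm; Evaluation: growth inhibition from lowered OD615 after 24 h.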

[2] = S. cerevisiae growth inhibition in restrictive medium, OD615, pilot screen, restrictive growth control, yeast lifespan reduction project (AID 706;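 active = growth inhibition above a set limit, 3 SD over mean compound inhibition, in both replicates, cut at about 43% in these data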;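 note: modified DeaD lifespan yeast strain shifted to restrictive glucose medium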); settings: OD615, 48 h, at 10 µM, stronger effect = higher value
Summary of the method: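 Material: modified S. cerevisiae; buffer or medium: CSMM-D glucose medium; doses: one concentration, 10 µM final, 0.25% DMSO; incubation: 48 h compound exposure at 30 °C; detection: optical density at 615 nm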

[3] = doxorubicin toxicity protection in MRP-1 cells – H69AR cells, CellTiter-Glo, duplicate, MRP-1 activator project, pilot screen (AID 807;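 active = viability increase at or above a cutoff of the median across tested compounds plus 3 SD, cut at about 8.5% in these data, passing the limit was not always enough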;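 note: compound pretreatment 18-22 h then 72 h combined with doxorubicin; 0% = doxorubicin alone and 100% = vehicle without doxorubicin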); settings: H69AR viability with doxorubicin, CellTiter-Glo luminescence; at 10 µM; stronger effect = higher value
[4] = viability of HCT116 without oncogenic beta-catenin – human colon tumor cells, pilot screen (AID 823;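 active = cell viability at or below a set limit in both duplicate runs, the limit being the all-compound median minus 4 SD, cut at about 23% in these data, passing the limit was not always enough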;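 note: 0% = wells killed by 20 µM Hyamine and 100% = untreated DMSO cell wells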); settings: HCT116 beta-catenin knockout viability, CellTiter-Glo, 60 h; at 10 µM; stronger effect = lower value
[5] = viability of PTEN-null HCT116 cells – cell-based, HCT116 clonal line, CellTiter-Glo, pilot screen (AID 824;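 active = viability at or below 27.92% in each of two runs, the all-compound median minus 4 SD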;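 note: 0% = 20 µM Hyamine control and 100% = vehicle cell control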); settings: HCT116 PTEN-deleted viability, 60 h, at 10 µM, stronger effect = lower value
[6] = RAM pathway blockade in budding yeast – dse1pr::URA3 reporter, 5-FOA selection, pilot screen (AID 869);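 note: 0% = DMSO wells with no growth and 100% = 10 µM 1-NA-PP1 with full growth; RAM network block rescues cells from 5-FOA so hits raise OD615 growth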; settings: S. cerevisiae dse1pr::URA3 5-FOA growth, OD615, 2 d; at 10 µM; stronger effect = higher value; strain carries analog-sensitive mutant Cbk1 kinase
[7] = RAM signaling pathway blockade in yeast – S. cerevisiae, Pdr1DBD-CYC8 efflux-inhibited sensitized strain, primary screen (AID 1298;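 active = RAM network inhibition above 8.4% in each of two replicates, 3 SD over the compound average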;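 note: 0% = DMSO untreated cells without growth and 100% = 10 µM 1-NA-PP1 full growth; higher means more yeast growth rescued from 5-FOA killing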); settings: S. cerevisiae cbk1-as DSE1-URA3 strain, 5-FOA growth OD615, 2 d; at 50 µM; stronger effect = higher value

O=C(NCCCc1ccccc1)C1CCN(c2nnc(-n3cccc3)s2)CC1
inactive: growth inhibition [1] -1.03% | growth inhibition [2] 0.98% | viability increase [3] 3.79% | viability [4] 93.3% | viability [5] 97% | inhibition [6] 0.175% | RAM network inhibition [7] 5.38%

Cn1c(=O)c2c(nc(SCc3cc4c(cc3Cl)OCO4)n2C)n(C)c1=O
inactive: growth inhibition [1] -5.9% | growth inhibition [2] -0.11% | viability increase [3] -0.21% | viability [4] 99.6% | viability [5] 100% | inhibition [6] 1.15% | RAM network inhibition [7] 5.36%

COc1ccc(-c2nnc(SCC(=O)N3CCN(c4ccccc4)CC3)o2)cc1OC
inactive: growth inhibition [1] -7.28% | growth inhibition [2] 7.65% | viability increase [3] -6.37% | viability [4] 73.7% | viability [5] 90% | inhibition [6] 1.64% | RAM network inhibition [7] 1.67%

COC(=O)C1=C(C)N(C)C(C)=C(C(=O)OC)C1c1ccccc1C
inactive: growth inhibition [1] -18.8% | growth inhibition [2] -21.1% | viability increase [3] -0.42% | viability [4] 94.6% | viability [5] 87.7% | inhibition [6] 0.365% | RAM network inhibition [7] 3.87%

C=C(C)CSc1nnc(-c2cc(OC)c(OC)c(OC)c2)n1N
inactive: growth inhibition [1] 8.03% | growth inhibition [2] 7.75% | viability increase [3] -1.01% | viability [4] 95.2% | viability [5] 97.8% | inhibition [6] 0.94% | RAM network inhibition [7] 4%

CN1C(=O)c2cccc(NC(=O)Cc3ccccc3)c2C1=O
inactive: growth inhibition [1] 1.68% | growth inhibition [2] 15.6% | viability increase [3] -1.47% | viability [4] 111% | viability [5] 91.1% | inhibition [6] 0.625% | RAM network inhibition [7] -0.88%

COc1ccc(-c2cn3c(C)c(C(=O)NC(C)(C)C)sc3n2)cc1
inactive: growth inhibition [1] -8.09% | growth inhibition [2] -9.73% | viability increase [3] -5.94% | viability [4] 81.5% | viability [5] 85.7% | inhibition [6] 0.645% | RAM network inhibition [7] 1.82%

Cc1cc(C(=O)OCc2nnc(-c3ccccc3)o2)c(C)n1-c1ccccc1
inactive: growth inhibition [1] -4.06% | growth inhibition [2] -12% | viability increase [3] -1.07% | viability [4] 84.4% | viability [5] 80.6% | inhibition [6] 0.125% | RAM network inhibition [7] 2.44%

COc1ccccc1N1CCN(CC(=O)c2ccc3ccn(C(C)=O)c3c2)CC1
inactive: growth inhibition [1] -3.38% | growth inhibition [2] -12.2% | viability increase [3] -5.06% | viability [4] 88.2% | viability [5] 79.8% | inhibition [6] 1.14% | RAM network inhibition [7] 3.27%

C=CCN(C(=O)CN1CCOCC1)c1nc(C)c(-c2ccccc2)s1
inactive: growth inhibition [1] -16.4% | growth inhibition [2] -12.9% | viability increase [3] -3.35% | viability [4] 91.9% | viability [5] 87.4% | inhibition [6] -0.245% | RAM network inhibition [7] 0.88%

CC(=O)NC(CCS(C)(=O)=O)C(=O)Nc1cc(C)ccc1C (centres undefined)
inactive: growth inhibition [1] -10.6% | growth inhibition [2] -20% | viability increase [3] 0.57% | viability [4] 98.5% | viability [5] 94.3% | inhibition [6] 2.23% | RAM network inhibition [7] 3.07%

NC(=O)c1cc(N2C(=O)C3CC=CCC3C2=O)ccc1N1CCCCC1 (centres undefined)
inactive: growth inhibition [1] -21.2% | growth inhibition [2] -3.95% | viability increase [3] 0.16% | viability [4] 93.1% | viability [5] 92.4% | inhibition [6] 1.98% | RAM network inhibition [7] 4.2%

CC(=O)CSc1nc2ccc(Nc3nc(N4CCOCC4)nc(N4CCOCC4)n3)cc2s1
inactive: growth inhibition [1] 15.1% | growth inhibition [2] 38.6% | viability increase [3] -5.89% | viability [4] 66.6% | viability [5] 73.5% | inhibition [6] 0.87% | RAM network inhibition [7] 7.76%

CCCCOc1ccc(CN2CCC(O)CC2)cc1
inactive: growth inhibition [1] -18.6% | growth inhibition [2] -6.13% | viability increase [3] -0.47% | viability [4] 90.9% | viability [5] 100% | inhibition [6] 1.06% | RAM network inhibition [7] 2.2%

COC(=O)c1cc(Nc2cc(C)nc3ncnn23)cc(C(=O)OC)c1
inactive: growth inhibition [1] 7.62% | growth inhibition [2] 11% | viability increase [3] -3.2% | viability [4] 108% | viability [5] 97.1% | inhibition [6] 1.31% | RAM network inhibition [7] 1.36%

CC1CCCN(Cc2nc3c(c(=O)n(C)c(=O)n3C)n2Cc2c(F)cccc2Cl)C1 (centres undefined)
inactive: growth inhibition [1] -8.39% | growth inhibition [2] -6.31% | viability increase [3] -4.6% | viability [4] 84.4% | viability [5] 80.2% | inhibition [6] 1.09% | RAM network inhibition [7] 10.9%

CCOC(=O)c1ccccc1Nc1cc(C)nc2nc(C)nn12
inactive: growth inhibition [1] -4.38% | growth inhibition [2] 9.16% | viability increase [3] -5.14% | viability [4] 97.6% | viability [5] 93% | inhibition [6] 1.52% | RAM network inhibition [7] 1.2%

Cc1nnc(SCC(=O)NC(C)c2ccccc2)[nH]c1=O (centres undefined)
inactive: growth inhibition [1] -10.9% | growth inhibition [2] -9.25% | viability increase [3] -1.16% | viability [4] 101% | viability [5] 99.3% | inhibition [6] 4.54% | RAM network inhibition [7] 5.85%

Cn1c(=O)c2c(nc(CN3CCOCC3)n2CCc2ccccc2)n(C)c1=O
inactive: growth inhibition [1] -8.53% | growth inhibition [2] -15.8% | viability increase [3] 3.73% | viability [4] 95% | viability [5] 94.7% | inhibition [6] 1.48% | RAM network inhibition [7] 0.56%

O=C(c1ccccc1NS(=O)(=O)c1cccs1)N1CCCC1
inactive: growth inhibition [1] -1.34% | growth inhibition [2] 3.17% | viability increase [3] -0.63% | viability [4] 93.1% | viability [5] 94.1% | inhibition [6] 1.84% | RAM network inhibition [7] 1.28%

CN1CCN(c2ccccc2NC(=O)Cc2cn(C)c3ccccc23)CC1
inactive: growth inhibition [1] 3.05% | growth inhibition [2] -4.69% | viability increase [3] -2.96% | viability [4] 92.8% | viability [5] 93.7% | inhibition [6] -0.845% | RAM network inhibition [7] 2.59%

O=C(CCCCCn1c(=O)[nH]c2ccsc2c1=O)N1CCN(C2CCCCC2)CC1
inactive: growth inhibition [1] -5.63% | growth inhibition [2] -0.345% | viability increase [3] -1.81% | viability [4] 95.3% | viability [5] 92.3% | inhibition [6] 1.38% | RAM network inhibition [7] 3%

CCn1c(=NC(=O)CN2C(=O)CCC2=O)sc2c(C)cc(C)cc21
inactive: growth inhibition [1] -13.1% | growth inhibition [2] -2.35% | viability increase [3] -4.23% | viability [4] 92.2% | viability [5] 91.2% | inhibition [6] 0.505% | RAM network inhibition [7] 6.51%

CCOc1cccc(C2c3c(oc4ccccc4c3=O)C(=O)N2c2ccccn2)c1 (centres undefined)
inactive: growth inhibition [1] -1.86% | growth inhibition [2] -9.72% | viability increase [3] -2.2% | viability [4] 95.6% | viability [5] 93.9% | inhibition [6] 0% | RAM network inhibition [7] 2.56%

CCOC(=O)Cn1c(=O)oc2cc(S(=O)(=O)N3CCCC(C(=O)OCC)C3)ccc21 (centres undefined)
inactive: growth inhibition [1] -2.33% | growth inhibition [2] -20.5% | viability increase [3] -1.74% | viability [4] 95.4% | viability [5] 90.7% | inhibition [6] 0.87% | RAM network inhibition [7] 1.99%

Cc1ccc(C(C)C)c(OCc2nc(-c3nonc3N)no2)c1
active: viability increase [3] 8.48%
inactive: growth inhibition [1] -13% | growth inhibition [2] -14.4% | viability [4] 88.3% | viability [5] 81.2% | inhibition [6] 1.71% | RAM network inhibition [7] 3.09%

Cc1ccc(C)c(NC(=O)CS(=O)(=O)c2c[nH]c3ccccc23)c1
inactive: growth inhibition [1] -9.01% | growth inhibition [2] -31.9% | viability increase [3] -2.95% | viability [4] 96.5% | viability [5] 93.5% | inhibition [6] 2.13% | RAM network inhibition [7] -0.27%

COC(=O)c1ccccc1NC(=O)CS(=O)(=O)Cc1nc(-c2ccc(C)cc2)oc1C
inactive: growth inhibition [1] -9.1% | growth inhibition [2] -21.8% | viability increase [3] -2.52% | viability [4] 93.5% | viability [5] 87.8% | inhibition [6] 4.7% | RAM network inhibition [7] 4.03%

COc1ccccc1-c1c(C)nn2c(N3CCN(c4ccccc4OC)CC3)cc(C)nc12
inactive: growth inhibition [1] -0.095% | growth inhibition [2] 6.77% | viability increase [3] -1.57% | viability [4] 60.7% | viability [5] 63.2% | inhibition [6] 0.775% | RAM network inhibition [7] 1.3%

COc1ccc(CC(=O)N2CCN=C2SC)cc1
inactive: growth inhibition [1] 3.24% | growth inhibition [2] -0.34% | viability increase [3] 1.06% | viability [4] 99.3% | viability [5] 103% | inhibition [6] 1.54% | RAM network inhibition [7] 0.48%

Cn1c(C(=O)N2CCN(c3ccccn3)CC2)cc2c(=O)n(C)c3ccccc3c21
inactive: growth inhibition [1] 2.93% | growth inhibition [2] 16.5% | viability increase [3] -2.39% | viability [4] 102% | viability [5] 97.4% | inhibition [6] 0.875% | RAM network inhibition [7] -0.81%

COc1ccccc1-c1c(C)nn2c(N3CCCCCC3)cc(C)nc12
inactive: growth inhibition [1] -5.18% | growth inhibition [2] -3.49% | viability increase [3] -7.77% | inhibition [6] 1.42% | RAM network inhibition [7] -0.76%
active: viability [4] 6.78% | viability [5] 7.98%

— PubChem BioAssay
